In article PMC9453980 (ACS Omega, 2022):

How the values were obtained:
HeLa cells [1] = assay: RPA foci formation; type: cell-based, human
Summary of the method: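 HeLa cells were seeded for 24 h, then treated with test agents for 24 h. They were fixed in 4% paraformaldehyde for 20 min, permeabilized with 0.3% Triton X-100 and blocked in 5% BSA. Cells were stained overnight at 4 °C for RPA2 and γH2AX, then with fluorescent secondaries and DAPI. Automated microscopy scored the percentage of RPA-foci-positive cells.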

BaPif1 [2] = assay: F-EMSA assay of BaPif1-dT12 interaction; type: binding, Bacteroides sp. 2-1-16
BaPif1 [3] = assay: ATPase activity assay; type: biochemical, Bacteroides sp. 2-1-16; conditions: read-out: IC50, inhibition of ATPase activity of BaPif1
Summary of the method: (§1)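 ATP depletion (luciferase) assay. BaPif1 (GST fusion expressed in E. coli BL21(DE3), tag cleaved) or hPif1 helicase domain (aa200-641, N-terminal His6, E. coli BL21(DE3)), at 0.1 mg/mL. Protein was preincubated with a compound dilution series for 30 min at 25 °C in 20 mM Tris-HCl pH 7.5, 150 mM NaCl, 5 mM MgCl2, 5% DMSO final. 100 nM ssDNA and 100 nM ATP were added, 10 min at 25 °C, then stopped with NaOH. Remaining ATP was read as firefly luciferase luminescence.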

BaPif1 [4] = assay: Helicase; type: biochemical, Bacteroides sp. 2-1-16; conditions: gel-based titration
hPif1-HD [5] = target: T1, hPif1-HD (Homo sapiens, UniProt Q9H611); assay: FP assay of DNA-binding activity
T1 sequence (Q9H611 200-641): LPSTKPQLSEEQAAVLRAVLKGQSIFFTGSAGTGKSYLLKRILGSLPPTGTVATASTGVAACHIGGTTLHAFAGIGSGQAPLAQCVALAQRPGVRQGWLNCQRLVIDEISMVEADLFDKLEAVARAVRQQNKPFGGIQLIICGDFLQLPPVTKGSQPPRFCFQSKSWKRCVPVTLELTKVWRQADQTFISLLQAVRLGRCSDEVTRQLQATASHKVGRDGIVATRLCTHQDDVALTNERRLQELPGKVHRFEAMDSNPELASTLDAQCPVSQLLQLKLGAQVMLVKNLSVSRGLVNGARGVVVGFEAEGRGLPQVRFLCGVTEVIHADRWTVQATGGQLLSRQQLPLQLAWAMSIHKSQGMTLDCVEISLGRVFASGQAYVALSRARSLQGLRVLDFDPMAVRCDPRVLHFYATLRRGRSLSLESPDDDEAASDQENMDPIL
Summary of the method: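 Fluorescence polarization read at ex 480/em 520 nm. The hPif1 helicase domain (aa200-641, His6-tagged) was at 10 μM with 0.5 μM FAM-labelled DNA and a titration of test compound. Buffer was 25 mM Tris-HCl pH 7.5, 5 mM MgCl2, with no DTT. IC50 was obtained by fitting the binding curves.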

hPif1-HD [6] = target: T1, hPif1-HD; assay: ATPase activity assay; type: biochemical
Summary of the method: as §1

hPif1-HD [7] = target: T1, hPif1-HD; assay: Helicase; type: biochemical; conditions: 20 μM hPif1-HD, 20 bp dsDNA with 5′ dT55 tail
BaPif1 [8] = assay: Filtration-dilution reversibility experiment; type: biochemical, Bacteroides sp. 2-1-16; conditions: 50 μM compound, three filtration and dilution cycles, 1000-fold dilution
Summary of the method: (§2)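 Reversibility test. Wild-type or C380A BaPif1 at 0.1 mg/mL in ATPase buffer was incubated 30 min with 5% DMSO or 50 μM compound in 5% DMSO. It was concentrated on a 10 kDa cut-off centrifugal filter and the retentate diluted 10-fold with buffer. This was done three times (1000-fold total). Residual ATPase activity was then measured by the luciferase ATP assay and expressed as percent inhibition.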

BaPif1 C380A mutant [9] = assay: FP assay of DNA-binding activity, C380A mutant; parameters: species or system Bacteroides sp. 2-1-16
Summary of the method: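 FP competition with FAM-labelled DNA in 25 mM Tris-HCl pH 7.5, 5 mM MgCl2 (ex 480/em 520 nm). The C380A point mutant was made by PCR mutagenesis and purified as for wild type, and was compared with wild-type BaPif1. Each protein was held with 50 μM test compound across a range of DTT concentrations to give dose-response curves.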

BaPif1 C234A mutant = assay: FP assay of DNA-binding activity, C234A mutant; parameters: species or system Bacteroides sp. 2-1-16
BaPif1 C380A mutant [10] = assay: Filtration-dilution reversibility experiment, C380A mutant; type: biochemical, Bacteroides sp. 2-1-16; conditions: filtration experiments
Summary of the method: as §2

HeLa cells [11] = assay: Western blot of Pif1, RPA2 and γH2AX; type: cell-based, human; conditions: 10 μM TD combined with 2.5 mM HU
Summary of the method: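 HeLa lysates were made in RIPA buffer with protease inhibitor at 4 °C and quantified by BCA. 10−30 μg per lane was run on SDS-PAGE and blotted to PVDF. Membranes were blocked 1 h in 5% milk and probed overnight at 4 °C for Pif1, RPA2, γH2AX and GAPDH (loading control). HRP anti-mouse secondary (1:5000, 1 h) and ECL detection followed.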

GSK-3β = conditions: cited from earlier work
"Cys-conserved" kinases = conditions: 10 μM TD, panel of 68 kinases; cited from earlier work
[12] = test system: BaPif1 (Bacteroides sp. 2-1-16); assay: fluorescence polarization

## NC(=O)NO [HU, hydroxyurea]
HeLa cells [1]; 2.5 mM HU
  Induction of RPA foci formation: efficiently induce RPA foci formation

## O=c1sn(-c2cccc3ccccc23)c(=O)n1Cc1ccccc1 [TD, Tideglusib]
BaPif1 [2]
  Blocking of ssDNA binding to BaPif1 (F-EMSA), in words: could block the binding of single-stranded DNA (ssDNA) to the BaPif1 protein
BaPif1 [3]
  IC50: 2.3 ± 0.13 µM
BaPif1 [4]
  Concentration at which unwinding (helicase) activity of BaPif1 was inhibited: 4 µM
hPif1-HD [5]
  IC50: 5.79 ± 0.6 µM
hPif1-HD [6]
  IC50: 2.5 ± 0.1 µM
hPif1-HD [7]
  Concentration at which helicase activity of hPif1-HD was inhibited: 7.8 µM
BaPif1 [8]
  Reversibility of inhibition of BaPif1 ATPase activity after filtration-dilution: irreversible
BaPif1 C380A mutant [9]
  Sensitivity of C380A mutant to the compound compared with wild-type: less sensitive
BaPif1 C234A mutant
  Sensitivity of C234A mutant to the compound compared with wild-type: little change
BaPif1 C380A mutant [10]
  Reversibility of inhibition of C380A ATPase activity after filtration: reversible
HeLa cells [1]; 10 μM TD combined with 2.5 mM HU, 24 h
  Reduction of RPA foci formation: 20%
HeLa cells [11]
  Protein level of Pif1 and RPA: did not alter
  Protein level of γH2AX: slightly decreased
GSK-3β
  Reversibility of GSK-3β inhibition: irreversibly
"Cys-conserved" kinases
  Number of "Cys-conserved" kinases significantly inhibited: 10 of the 26

## TTTTTTTTTTTTTTTTTT [FAM-dT18]
[12]
  Kd: 7 µM
